Source: article PMC7031742 (Journal of Ginseng Research, 2018)
Several values for one entry are separate records, joined by “and”; a condition that tells them apart may be missing. Equal values may be shown once. Read-outs that look alike come from different tables or passages of the source.

What was measured:
[1] = Permeability of ginsenoside in Caco-2 cells; format: in vitro ADME; conditions: human; for Papp A→B at 1 h, 10 μM / Papp B→A at 1 h, 10 μM: Caco-2; for efflux ratio at 1 h, 10 μM: Caco-2, ER (efflux ratio), Caco-2, B to A / A to B
How it was run: (§1)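 Caco-2 cells (passage 41–43) grown in DMEM with 20% FBS, 1% nonessential amino acids, 4 mM L-glutamine and penicillin-streptomycin, then cultured 21 days on Transwell inserts. Test compound at 10 μM in HBSS was dosed for apical-to-basal and basal-to-apical transport over 1 h. Samples were quenched in methanol with berberine IS and analysed by LC-MS/MS. Papp = transport rate / (donor concentration × insert area).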

[2] = Pharmacokinetics of ginsenosides in human plasma after single or repeated; format: in vivo; conditions: for Accumulation factor: AUC of repeated administration divided by AUC of single administration; for Detection in human plasma samples: after oral ingestion of red ginseng extract, LC-MS/MS; for AUC / Cmax / MRT / Tmax / half-life: male, human, plasma, po, 3 pouches of red ginseng extract; for half-life: t1/2, single dose of red ginseng extract, human plasma
[3] = cited from earlier work
[4] = cited from earlier work; remark: listed apart in the source
[5] = tested on: Caco-2 cells; experiment: Permeability of ginsenoside in Caco-2 cells; format: in vitro ADME; conditions: for ER (efflux ratio): Caco-2, B to A / A to B; for Papp A to B: apical to basal; for Papp A to B / Papp B to A: 10 μM, 1 h; for Papp B to A: basal to apical
How it was run: as §1

Row | Papp A→B at 1 h, 10 μM [1] [×10⁻⁶ cm/s] | Papp B→A at 1 h, 10 μM [1] [×10⁻⁶ cm/s] | efflux ratio at 1 h, 10 μM [1] | Accumulation factor [2] | Detection in human plasma samples [2] | AUC [2] [ng·h/mL] | Cmax [2] [ng/mL] | MRT [2] [h] | Tmax [2] [h] | half-life [2] [min] | SMILES | Stability over the enzymatic and alkaline hydrolysis [3] | Bioavailability ([4]; ref Odani et al. [10]) [%] | Bioavailability ([4]; ref Xu et al. [11]) [%] | ER (efflux ratio) [5] | Papp A to B [5] | Papp B to A [5]
1 | 0.28 ± 0.09 | 0.33 ± 0.06 | < 2 | 4.5–6.7 and 5.44 | detected | 59.4 ± 22.9 | 1.5 ± 0.63 | 27.4 ± 2.34 | 3.68 ± 1.7 | 2140 ± 887 | CC(C)=CCC[C@](C)(O[C@@H]1O[C@H](CO[C@@H]2O[C@@H](CO)[C@H](O)[C@H]2O)[C@@H](O)[C@H](O)[C@H]1O)[C@H]1CC[C@]2(C)[C@@H]1[C@H](O)C[C@@H]1[C@@]3(C)CC[C@H](O[C@@H]4O[C@H](CO)[C@@H](O)[C@H](O)[C@H]4O[C@@H]4O[C@H](CO)[C@@H](O)[C@H](O)[C@H]4O)C(C)(C)[C@@H]3CC[C@]12C [Rc] | stable | – | – | – | – | –
2 | 0.22 ± 0.02 | 0.31 ± 0.04 | < 2 | 4.5–6.7 and 4.49 | detected | 22.6 ± 18.3 | 0.7 ± 0.46 | 24.7 ± 2.23 | 4.87 ± 1.92 | 1440 ± 916 | CC(C)=CCC[C@](C)(O[C@@H]1O[C@H](CO)[C@@H](O)[C@H](O)[C@H]1O)[C@H]1CC[C@]2(C)[C@@H]1[C@H](O)C[C@@H]1[C@@]3(C)CC[C@H](O[C@@H]4O[C@H](CO)[C@@H](O)[C@H](O)[C@H]4O[C@@H]4O[C@H](CO)[C@@H](O)[C@H](O)[C@H]4O)C(C)(C)[C@@H]3CC[C@]12C [Rd] | stable | – | – | – | – | –
3 | – | – | – | – | could not be found | – | – | – | – | – | CC(C)=CCC[C@](C)(O[C@@H]1O[C@H](CO)[C@@H](O)[C@H](O)[C@H]1O)[C@H]1CC[C@]2(C)[C@@H]1[C@H](O)C[C@@H]1[C@@]3(C)CC[C@H](O)C(C)(C)[C@@H]3[C@@H](O[C@@H]3O[C@H](CO)[C@@H](O)[C@H](O)[C@H]3O)C[C@]12C [Rg1] | – | 2 | 18.4 | – | – | –
4 | – | – | – | – | absence | – | – | – | – | – | CC(C)=CCC[C@](C)(O)[C@H]1CC[C@]2(C)[C@@H]1[C@H](O)C[C@@H]1[C@@]3(C)CC[C@H](O[C@@H]4O[C@H](CO)[C@@H](O)[C@H](O)[C@H]4O[C@@H]4O[C@H](CO)[C@@H](O)[C@H](O)[C@H]4O)C(C)(C)[C@@H]3CC[C@]12C [Rg3] | – | – | – | 2.97 | 0.05 ± 0.01 ☓10^−6 cm/s | 0.14 ± 0.06 ☓10^−6 cm/s

Second part, the compound before the results:

Row | SMILES | Papp A→B at 1 h, 10 μM [1] [×10⁻⁶ cm/s] | Papp B→A at 1 h, 10 μM [1] [×10⁻⁶ cm/s] | efflux ratio at 1 h, 10 μM [1] | Accumulation factor [2] | Detection in human plasma samples [2] | AUC [2] [ng·h/mL] | Cmax [2] [ng/mL] | MRT [2] [h] | Tmax [2] [h] | half-life [2] [min] | Stability over the enzymatic and alkaline hydrolysis [3] | Bioavailability ([4]; ref Odani et al. [10]) [%] | Bioavailability ([4]; ref Xu et al. [11]) [%] | ER (efflux ratio) [5] | Papp A to B [5] | Papp B to A [5]
5 | CC(C)=CCC[C@](C)(O[C@@H]1O[C@H](CO[C@@H]2O[C@H](CO)[C@@H](O)[C@H](O)[C@H]2O)[C@@H](O)[C@H](O)[C@H]1O)[C@H]1CC[C@]2(C)[C@@H]1[C@H](O)C[C@@H]1[C@@]3(C)CC[C@H](O[C@@H]4O[C@H](CO)[C@@H](O)[C@H](O)[C@H]4O[C@@H]4O[C@H](CO)[C@@H](O)[C@H](O)[C@H]4O)C(C)(C)[C@@H]3CC[C@]12C [Rb1] | 0.27 ± 0.03 | 0.3 ± 0.08 | < 2 | 4.5–6.7 and 4.55 | detected | 82.7 ± 26.3 | 2.19 ± 0.73 | 26.8 ± 1.59 | 3.53 ± 1.25 | 2100 ± 508 | stable | 0.1 | 4.3 | – | – | –
6 | CC(C)=CCC[C@](C)(O[C@@H]1O[C@H](CO[C@@H]2OC[C@H](O)[C@H](O)[C@H]2O)[C@@H](O)[C@H](O)[C@H]1O)[C@H]1CC[C@]2(C)[C@@H]1[C@H](O)C[C@@H]1[C@@]3(C)CC[C@H](O[C@@H]4O[C@H](CO)[C@@H](O)[C@H](O)[C@H]4O[C@@H]4O[C@H](CO)[C@@H](O)[C@H](O)[C@H]4O)C(C)(C)[C@@H]3CC[C@]12C [Rb2] | 0.28 ± 0.02 | 0.24 ± 0.05 | – | 4.5–6.7 and 6.73 | detected | 47.1 ± 16.4 | 1.26 ± 0.39 | 26.8 ± 1.74 | 3.87 ± 2.47 | 2290 ± 1220 | stable | – | – | – | – | –
7 | CC(C)=CCC[C@](C)(O)[C@H]1CC[C@]2(C)[C@@H]1[C@H](O)C[C@@H]1[C@@]3(C)CC[C@H](O)C(C)(C)[C@@H]3[C@@H](O[C@@H]3O[C@H](CO)[C@@H](O)[C@H](O)[C@H]3O)C[C@]12C [Rh1] | – | – | – | – | could not be found | – | – | – | – | – | – | – | – | 6.27 | 0.22 ± 0.04 ☓10^−6 cm/s | 1.35 ± 0.14 ☓10^−6 cm/s
